# pKi: −log10 of the molar value. Activity calls are given as the source filed them. The calls are words filed in the database; no cut-off is given here.
# Key:
# [1] = target: Sodium-dependent dopamine transporter (Rattus norvegicus) (UniProt P23977); test: Inhibition of DAT in Wistar rat striatal synaptosomes at 100 uM by [3H]dopamine uptake assay; format: subcellular; details: Brain
# How it was run: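 Synaptosomes were prepared from female Wistar rat striatum at 0–4 °C. Tissue was homogenized in 0.32 M sucrose, spun twice at 1000g for 10 min, and the pooled supernatants were spun at 16,000g for 30 min. The pellet was taken up in Krebs medium (pH 7.6, with glucose). Samples were preincubated for 10 min at 37 °C with pargyline, then given 0.5 nM final [³H]dopamine for 10 min. Uptake was stopped by ice-cold dilution and rapid fiberglass filtration.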
# D(1A) dopamine receptor = D(1A) dopamine receptor (Rattus norvegicus, UniProt P18901); test: Displacement of [3H]SCH23390 from dopamine D1 receptor in Wistar rat striatal membrane by liquid scintillation counting; format: cell membranes, Striatum
# How it was run: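 Female Wistar rat striatum homogenized in 50 mM Tris-HCl pH 7.4, then washed twice at 49,000g. Membranes were resuspended in Tris-ions buffer (NaCl, CaCl2, KCl, MgCl2, 0.1% ascorbate). [3H]-SCH23390 displacement was read by filtration and scintillation counting. Ki was derived using KD 0.36 nM; 3–6 independent runs in duplicate, mean SEM.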
# Rattus norvegicus = organism: Rattus norvegicus; test: Selectivity for Wistar rat dopamine D2 receptor over Wistar rat dopamine D1 receptor
# D(2) dopamine receptor = D(2) dopamine receptor (Rattus norvegicus, UniProt P61169); test: Displacement of [3H]raclopride from dopamine D2 receptor in Wistar rat striatal membrane by liquid scintillation counting; format: cell membranes, Striatum; details: read-out: pKi (converted)
# How it was run: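 Striata from female Wistar rats (200–220 g) were homogenized in 50 mM Tris-HCl (pH 7.4) and centrifuged twice at 49,000g for 15 min at 4 °C. Membranes were resuspended in Tris buffer containing 120 mM NaCl, 2 mM CaCl₂, 5 mM KCl, 1 mM MgCl₂ and 0.1% ascorbic acid (pH 7.4). Samples were filtered, washed with cold buffer and counted by scintillation. Ki was derived using a [³H]raclopride KD of 1,25 nM, from 3–6 determinations run in duplicate.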
# Mus musculus = test: Antidepressant-like activity in NMRI mouse assessed as reduction in immobility time at 16 mg/kg, ip by forced swimming test relative to control; format: functional; design: scale not given: the % may be the effect or the level left; details: route intraperitoneal
# How it was run: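 Naive male NMRI mice (25–30 g) were used in randomized groups of n = 10 and tested in the dark phase. Injections (10 mL/kg) were given 30 min before testing, and saline was the vehicle. Each animal, not pre-tested, swam for 6 min in a cylinder 12 cm wide holding 13 cm of water at 23–24 °C. Immobility was scored over the last 4 min, and groups were compared with ANOVA and Fisher PLSD.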
# Sequence of D(2) dopamine receptor (P61169 whole entry): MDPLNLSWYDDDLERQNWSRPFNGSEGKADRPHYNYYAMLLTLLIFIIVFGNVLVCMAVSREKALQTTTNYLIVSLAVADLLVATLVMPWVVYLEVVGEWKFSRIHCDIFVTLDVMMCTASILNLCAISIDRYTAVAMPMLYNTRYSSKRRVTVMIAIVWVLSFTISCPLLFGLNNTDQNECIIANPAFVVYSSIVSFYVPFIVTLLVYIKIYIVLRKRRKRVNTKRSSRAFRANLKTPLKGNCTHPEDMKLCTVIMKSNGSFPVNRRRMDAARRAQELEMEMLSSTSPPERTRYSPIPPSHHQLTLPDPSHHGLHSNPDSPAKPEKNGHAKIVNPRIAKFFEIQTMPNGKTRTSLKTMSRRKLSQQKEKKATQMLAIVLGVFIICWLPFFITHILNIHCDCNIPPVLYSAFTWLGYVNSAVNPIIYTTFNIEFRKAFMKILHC
# Sequence of D(1A) dopamine receptor (P18901 whole entry): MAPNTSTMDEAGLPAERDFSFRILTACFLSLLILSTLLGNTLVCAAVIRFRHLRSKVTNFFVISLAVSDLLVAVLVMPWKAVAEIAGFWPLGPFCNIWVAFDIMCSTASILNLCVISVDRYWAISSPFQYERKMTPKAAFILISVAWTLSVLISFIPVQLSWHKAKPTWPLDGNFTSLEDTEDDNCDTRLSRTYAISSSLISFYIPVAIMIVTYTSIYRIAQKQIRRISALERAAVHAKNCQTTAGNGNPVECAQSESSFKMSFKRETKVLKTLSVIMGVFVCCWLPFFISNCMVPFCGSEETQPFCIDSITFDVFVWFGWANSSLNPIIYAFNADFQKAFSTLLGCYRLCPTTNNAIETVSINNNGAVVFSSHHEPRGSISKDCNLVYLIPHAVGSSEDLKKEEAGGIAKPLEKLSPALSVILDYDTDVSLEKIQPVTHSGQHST
# Sequence of Sodium-dependent dopamine transporter (Rattus norvegicus) (P23977 whole entry): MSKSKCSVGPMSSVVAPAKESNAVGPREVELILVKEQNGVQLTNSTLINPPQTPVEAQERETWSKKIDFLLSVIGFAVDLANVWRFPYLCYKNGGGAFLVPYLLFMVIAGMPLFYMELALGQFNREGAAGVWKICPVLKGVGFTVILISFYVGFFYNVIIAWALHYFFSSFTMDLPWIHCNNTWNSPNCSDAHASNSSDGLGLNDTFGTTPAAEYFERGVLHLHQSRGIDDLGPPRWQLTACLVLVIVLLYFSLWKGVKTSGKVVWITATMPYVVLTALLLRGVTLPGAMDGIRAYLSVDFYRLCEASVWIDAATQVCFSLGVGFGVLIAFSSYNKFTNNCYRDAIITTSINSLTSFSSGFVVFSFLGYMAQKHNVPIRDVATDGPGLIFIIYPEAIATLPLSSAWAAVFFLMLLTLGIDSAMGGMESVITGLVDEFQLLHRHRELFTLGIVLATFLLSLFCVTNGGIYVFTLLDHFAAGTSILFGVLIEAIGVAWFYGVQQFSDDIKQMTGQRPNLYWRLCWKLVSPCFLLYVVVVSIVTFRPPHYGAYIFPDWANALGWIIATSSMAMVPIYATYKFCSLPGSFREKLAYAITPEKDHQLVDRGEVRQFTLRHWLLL
SMILES,Activity [1],pKi (D(1A) dopamine receptor),fold change (FC) (Rattus norvegicus),Ki (D(2) dopamine receptor),Activity (Mus musculus)
COc1cc2c(cc1Cl)CCN(C)C2Cc1ccccc1 (stereo not given),inactive,5.79,0.8,1530 nM,–
Oc1cc2c(cc1Cl)CCNC2c1ccccc1 (stereo not given),inactive,6.61,0.2,1120 nM,–
COc1cc2c(cc1Cl)CCN(C)C2c1ccccc1 (stereo not given),inactive,6.09,0.3,2140 nM,–
COc1cc2c(cc1Cl)CCNC2Cc1ccccc1 (stereo not given),inactive,5.63,5,968 nM,–
CN(C)CCCN1c2ccccc2CCc2ccccc21 [IMIPRAMINE],–,–,–,–,32%
CCCCC1c2cc(OC)c(Cl)cc2CCN1C (stereo not given),inactive,5.14,2.7,3770 nM,–
CCCCC1NCCc2cc(Cl)c(OC)cc21 (stereo not given),inactive,4.76,20,780 nM,–

# From ChEMBL document CHEMBL1154100, “Tetrahydroisoquinolines as dopaminergic ligands: 1-Butyl-7-chloro-6-hydroxy-tetrahydroisoquinoline, a new compound with antidepressant-like activity in mice” (Bioorg Med Chem, 2009)
